Test [1] addresses T1, Tyrosine-protein phosphatase non-receptor type 22 (Homo sapiens, UniProt Q9Y2R2).
T1 sequence (Q9Y2R2 whole entry): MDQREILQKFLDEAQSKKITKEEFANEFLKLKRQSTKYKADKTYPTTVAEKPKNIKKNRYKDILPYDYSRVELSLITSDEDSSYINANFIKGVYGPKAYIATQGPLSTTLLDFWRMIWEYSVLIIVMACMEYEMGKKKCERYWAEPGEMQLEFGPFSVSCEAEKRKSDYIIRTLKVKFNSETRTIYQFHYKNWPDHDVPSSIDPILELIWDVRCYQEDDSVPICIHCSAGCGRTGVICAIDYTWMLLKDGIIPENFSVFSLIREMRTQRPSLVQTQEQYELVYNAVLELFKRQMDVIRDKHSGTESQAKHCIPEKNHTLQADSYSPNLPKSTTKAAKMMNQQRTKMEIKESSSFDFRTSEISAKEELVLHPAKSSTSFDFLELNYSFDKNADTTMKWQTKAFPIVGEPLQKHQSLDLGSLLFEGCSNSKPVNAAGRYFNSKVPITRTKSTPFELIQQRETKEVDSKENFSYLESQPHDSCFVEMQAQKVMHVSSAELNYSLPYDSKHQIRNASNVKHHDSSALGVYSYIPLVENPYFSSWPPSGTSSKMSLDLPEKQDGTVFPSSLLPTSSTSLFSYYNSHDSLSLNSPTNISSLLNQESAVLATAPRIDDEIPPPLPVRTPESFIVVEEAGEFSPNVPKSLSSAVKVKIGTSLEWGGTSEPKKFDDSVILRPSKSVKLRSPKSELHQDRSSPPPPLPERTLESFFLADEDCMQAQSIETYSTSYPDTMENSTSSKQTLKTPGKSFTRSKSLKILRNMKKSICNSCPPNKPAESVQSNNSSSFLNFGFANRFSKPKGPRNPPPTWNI
Put plainly: Inhibition of recombinant human LYP using p-nitrophenyl phosphate as substrate preincubated for 10 mins followed by substrate addition and measured every minute for 10 mins by UV-VIS spectrophotometric analysis. The gist of the method:
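Recombinant PTP at PtpB 50 nM, LYP 169 nM, PTP-PEST 205 nM or PTP1B 38 nM, in 20 mM imidazole pH 7.0. Inhibitor (0.5–50 µM, DMSO ≤4% v/v) premixed with enzyme 10 min at 37 °C. Started with 10 mM pNPP. A410 each min for 10 min. Activity from 7 min minus 2 min. IC50 by linear regression. Triplicate.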

Test [2] has as its target T2, Low molecular weight protein-tyrosine phosphatase A (Mycobacterium tuberculosis) (UniProt P9WIA1).
T2 sequence (whole entry): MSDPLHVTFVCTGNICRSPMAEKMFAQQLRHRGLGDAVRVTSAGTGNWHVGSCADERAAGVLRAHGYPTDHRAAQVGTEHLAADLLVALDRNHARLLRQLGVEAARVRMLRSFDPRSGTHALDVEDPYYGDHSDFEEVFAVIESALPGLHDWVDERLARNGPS
The test is described as follows: Inhibition of recombinant Mycobacterium tuberculosis PtpA at 25 uM using p-nitrophenyl phosphate as substrate preincubated for 10 mins followed by substrate addition and measured every minute for 10 mins by UV-VIS spectrophotometric analysis. A digest of the protocol: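 Single-point screen at 25 µM final (from 1 mM DMSO stock, 2.5% DMSO final). 50 nM recombinant Mtb PtpA in 20 mM imidazole pH 7.0, premixed with compound 10 min at 37 °C. Reaction started with 10 mM pNPP. A410 read each min for 10 min at 37 °C. Residual activity from absorbance difference 7 min minus 2 min versus no-inhibitor wells. Triplicate.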

The nature of test [3]: Selectivity index, ratio of IC50 for recombinant Yersinia enterocolitica YopH to IC50 for recombinant Mycobacterium tuberculosis PtpA.
Test [4] deals with T3, Low molecular weight protein-tyrosine phosphatase A (Mycobacterium tuberculosis, UniProt P9WIA1).
T3 sequence (P9WIA1 whole entry): T2 sequence (whole entry)
The test is described as follows: Competitive inhibition of Mycobacterium tuberculosis PtpA using p-nitrophenyl phosphate as substrate by Michaelis-Menten plot analysis. The gist of the method:
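Mtb PtpA-catalysed pNPP hydrolysis with pNPP varied 0.2–20 mM at each of three inhibitor concentrations. Rates expressed as specific activity (µmol pNPP min-1 mg-1). Vmax and Km fitted to Michaelis–Menten equation. Ki from non-linear fits to competitive or non-competitive inhibition equation, at least three independent experiments.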

Regarding `O=[N+]([O-])c1ccc(/C=N/NC(=S)Nc2cccc3ccccc23)cc1`, in test [1], the IC50 was greater than 50 µM. The inhibition in test [2] was 77.7%. In addition, the Ratio IC50 in test [3] was 0.7.

For the compound `S=C(N/N=C/c1ccc(-c2ccccc2)cc1)Nc1cccc2ccccc12`, the IC50 in test [1] is greater than 50 µM. Further, the inhibition in test [2] came out at 79.7%. In test [3], the Ratio IC50 is 0.9.

For the compound `Cc1ccc(NC(=S)N/N=C/c2ccc(-c3cc(C(F)(F)F)ccc3Cl)o2)cc1`, in test [1], the half-inhibitory concentration (IC50) was greater than 50 µM. Further, the affinity in test [4] corresponds to a Ki of 12 µM. Further, in test [2], the inhibition stood at 66%. For the same compound, the Ratio IC50 in test [3] came out at 0.8.

Regarding `FC(F)(F)c1ccc(Cl)c(-c2ccc(/C=N/NC(=S)Nc3cccc4ccccc34)o2)c1`, in test [1], the 50% inhibitory concentration (IC50) was greater than 50 µM. In test [2], the inhibition is 86.7%. Besides, in test [3], the Ratio IC50 came out at 0.9.

A word on the IC50: it is the midpoint of a concentration-inhibition curve. Broadly, the inhibition is the change of the read-out against control, counted positive when it falls. Usually Ki stands for a dissociation constant, usually derived from enzyme kinetics or from competition with a known ligand. A high value points to weaker binding.

These data come from ChEMBL document CHEMBL4261631, “Synthetic thiosemicarbazones as a new class of Mycobacterium tuberculosis protein tyrosine phosphatase A inhibitors” (Bioorg Med Chem, 2018).
